Source: ChEMBL document CHEMBL3352188, “Synthesis, antimicrobial and molecular docking studies of enantiomerically pure N-alkylated β-amino alcohols from phenylpropanolamines” (2014)

Assays:
Pseudomonas aeruginosa [1] = assay: Antimicrobial activity against Pseudomonas aeruginosa MTCC 741 at 1 mg/disc after 24 hrs by disc diffusion assay; type: functional
Summary of the method: (§1)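 Disc diffusion on Mueller Hinton agar. Inoculum was grown in MHB for 24 h at 37 °C, swabbed onto the plates and dried for 10 min. Discs with 1 mg compound were left 30 min at room temperature for diffusion, then incubated at 37 °C for 24 h. Inhibition zone was read in mm; run twice. Solvent was the negative control, streptomycin the positive control.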

Candida albicans [2] = assay: Antimicrobial activity against Candida albicans MTCC 227 at 1 mg/disc after 24 hrs by disc diffusion assay; type: functional
Malassezia pachydermatis [3] = assay: Antimicrobial activity against Malassezia pachydermatis at 1 mg/disc after 24 hrs by disc diffusion assay; type: functional
Bacillus subtilis [4] = assay: Antimicrobial activity against Bacillus subtilis MTCC 441 after 24 hrs by two fold dilution method; type: functional; conditions: MTCC 441, 24 h
Summary of the method: (§2)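 Broth two-fold serial dilution in 96-well plates from 1000 to 7.81 µg/mL, compound in DMSO (2%). Inoculum was grown in MHB for 24 h at 37 °C; plates were incubated 24 h at 37 °C. 5 µL of broth was spotted onto MHA; MIC was the lowest concentration with no visible growth on agar. Streptomycin was the positive control.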

Micrococcus luteus [5] = assay: Antimicrobial activity against Micrococcus luteus MTCC 106 after 24 hrs by two fold dilution method; type: functional; conditions: MTCC 106, 24 h; summary of the method: as §2
Klebsiella aerogenes [6] = assay: Antimicrobial activity against Enterobacter aerogenes MTCC 111 after 24 hrs by two fold dilution method; type: functional; conditions: MTCC 111, 24 h; summary of the method: as §2
Staphylococcus aureus [7] = assay: Antimicrobial activity against Staphylococcus aureus MTCC 96 after 24 hrs by two fold dilution method; type: functional; conditions: MTCC 96, 24 h; summary of the method: as §2
Salmonella typhimurium [8] = assay: Antimicrobial activity against Salmonella typhimurium MTCC 1251 after 24 hrs by two fold dilution method; type: functional, Salmonella enterica subsp. enterica serovar Typhimurium; conditions: Salmonella enterica, MTCC 1251, 24 h; summary of the method: as §2
Klebsiella pneumoniae [9] = assay: Antimicrobial activity against Klebsiella pneumoniae MTCC 109 after 24 hrs by two fold dilution method; type: functional; conditions: MTCC 109, 24 h; summary of the method: as §2
Proteus vulgaris [10] = assay: Antimicrobial activity against Proteus vulgaris MTCC 1771 after 24 hrs by two fold dilution method; type: functional; conditions: MTCC 1771, 24 h; summary of the method: as §2
Staphylococcus aureus [11] = assay: Antimicrobial activity against methicillin-resistant Staphylococcus aureus MTCC 96 after 24 hrs by two fold dilution method; type: functional; conditions: MTCC 96, 24 h; summary of the method: as §2
[12] = test system: Salmonella enterica subsp. enterica serovar Paratyphi B; assay: Antimicrobial activity against Salmonella paratyphi B after 24 hrs by two fold dilution method; type: functional; summary of the method: as §2
Shigella flexneri [13] = assay: Antimicrobial activity against Shigella flexneri MTCC 1457 after 24 hrs by two fold dilution method; type: functional; conditions: MTCC 1457, 24 h; summary of the method: as §2
Pseudomonas aeruginosa [14] = assay: Antimicrobial activity against Pseudomonas aeruginosa MTCC 741 after 24 hrs by two fold dilution method; type: functional; conditions: MTCC 741, 24 h; summary of the method: as §2
Candida albicans [15] = assay: Antimicrobial activity against Candida albicans MTCC 227 after 48 to 72 hrs by two fold dilution method; type: functional
Summary of the method: (§3)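 Yeast was grown in Sabouraud dextrose broth at 28 °C for 48 h and tested per CLSI reference methods. Two-fold serial dilutions from 1000 to 7.81 µg/mL, compound in DMSO (2%), in 96-well plates, incubated 48–72 h at 28 °C. MIC was the lowest concentration with no visible fungal growth. Ketoconazole was the positive control.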

Malassezia pachydermatis [16] = assay: Antimicrobial activity against Malassezia pachydermatis after 48 to 72 hrs by two fold dilution method; type: functional; summary of the method: as §3
Bacillus subtilis [17] = assay: Bactericidal activity against Bacillus subtilis MTCC 441 after 24 hrs by two fold dilution method; type: functional; conditions: MTCC 441, 24 h
Summary of the method: (§4)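 Tubes held 5 mL MHB with two-fold dilutions from 1000 to 7.81 µg/mL and were inoculated with 5 × 10^5 to 1 × 10^6 cells in 0.1 mL MHB, incubated without shaking. Turbidity was checked at 20 h, tubes vortexed and re-incubated 4 h.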

Micrococcus luteus [18] = assay: Bactericidal activity against Micrococcus luteus MTCC 106 after 24 hrs by two fold dilution method; type: functional; conditions: MTCC 106, 24 h; summary of the method: as §4
Klebsiella aerogenes [19] = assay: Bactericidal activity against Enterobacter aerogenes MTCC 111 after 24 hrs by two fold dilution method; type: functional; conditions: MTCC 111, 24 h; summary of the method: as §4
Staphylococcus aureus [20] = assay: Bactericidal activity against Staphylococcus aureus MTCC 96 after 24 hrs by two fold dilution method; type: functional; conditions: MTCC 96, 24 h; summary of the method: as §4
Salmonella typhimurium [21] = assay: Bactericidal activity against Salmonella typhimurium MTCC 1251 after 24 hrs by two fold dilution method; type: functional, Salmonella enterica subsp. enterica serovar Typhimurium; conditions: Salmonella enterica, MTCC 1251, 24 h; summary of the method: as §4
Klebsiella pneumoniae [22] = assay: Bactericidal activity against Klebsiella pneumoniae MTCC 109 after 24 hrs by two fold dilution method; type: functional; conditions: MTCC 109, 24 h; summary of the method: as §4
Proteus vulgaris [23] = assay: Bactericidal activity against Proteus vulgaris MTCC 1771 after 24 hrs by two fold dilution method; type: functional; conditions: MTCC 1771, 24 h; summary of the method: as §4
Staphylococcus aureus [24] = assay: Bactericidal activity against methicillin-resistant Staphylococcus aureus MTCC 96 after 24 hrs by two fold dilution method; type: functional; conditions: MTCC 96, 24 h; summary of the method: as §4
[25] = test system: Salmonella enterica subsp. enterica serovar Paratyphi B; assay: Bactericidal activity against Salmonella paratyphi B after 24 hrs by two fold dilution method; type: functional; summary of the method: as §4
Shigella flexneri [26] = assay: Bactericidal activity against Shigella flexneri MTCC 1457 after 24 hrs by two fold dilution method; type: functional; conditions: MTCC 1457, 24 h; summary of the method: as §4
Pseudomonas aeruginosa [27] = assay: Bactericidal activity against Pseudomonas aeruginosa MTCC 741 after 24 hrs by two fold dilution method; type: functional; conditions: MTCC 741, 24 h; summary of the method: as §4
Candida albicans [28] = assay: Fungicidal activity against Candida albicans MTCC 227 after 48 to 72 hrs by two fold dilution method; type: functional
Malassezia pachydermatis [29] = assay: Fungicidal activity against Malassezia pachydermatis after 48 to 72 hrs by two fold dilution method; type: functional
Bacillus subtilis [30] = assay: Antimicrobial activity against Bacillus subtilis MTCC 441 at 1 mg/disc after 24 hrs by disc diffusion assay; type: functional; summary of the method: as §1
Micrococcus luteus [31] = assay: Antimicrobial activity against Micrococcus luteus MTCC 106 at 1 mg/disc after 24 hrs by disc diffusion assay; type: functional; summary of the method: as §1
Klebsiella aerogenes [32] = assay: Antimicrobial activity against Enterobacter aerogenes MTCC 111 at 1 mg/disc after 24 hrs by disc diffusion assay; type: functional; summary of the method: as §1
Staphylococcus aureus [33] = assay: Antimicrobial activity against Staphylococcus aureus MTCC 96 at 1 mg/disc after 24 hrs by disc diffusion assay; type: functional; summary of the method: as §1
Salmonella typhimurium [34] = assay: Antimicrobial activity against Salmonella typhimurium MTCC 1251 at 1 mg/disc after 24 hrs by disc diffusion assay; type: functional, Salmonella enterica subsp. enterica serovar Typhimurium; summary of the method: as §1
Klebsiella pneumoniae [35] = assay: Antimicrobial activity against Klebsiella pneumoniae MTCC 109 at 1 mg/disc after 24 hrs by disc diffusion assay; type: functional; summary of the method: as §1
Proteus vulgaris [36] = assay: Antimicrobial activity against Proteus vulgaris MTCC 1771 at 1 mg/disc after 24 hrs by disc diffusion assay; type: functional; summary of the method: as §1
Staphylococcus aureus [37] = assay: Antimicrobial activity against […] Staphylococcus aureus MTCC 96 at 1 mg/disc after 24 hrs by disc diffusion assay; type: functional; summary of the method: as §1
[38] = test system: Salmonella enterica subsp. enterica serovar Paratyphi B; assay: Antimicrobial activity against Salmonella paratyphi B at 1 mg/disc after 24 hrs by disc diffusion assay; type: functional; summary of the method: as §1
Shigella flexneri [39] = assay: Antimicrobial activity against Shigella flexneri MTCC 1457 at 1 mg/disc after 24 hrs by disc diffusion assay; type: functional; summary of the method: as §1

| Compound | inhibition zone (IZ) (Pseudomonas aeruginosa [1]) [mm] | inhibition zone (IZ) (Candida albicans [2]) [mm] | inhibition zone (IZ) (Malassezia pachydermatis [3]) [mm] | MIC (Bacillus subtilis [4]) [µg/mL] | MIC (Micrococcus luteus [5]) [µg/mL] | MIC (Klebsiella aerogenes [6]) [µg/mL] | MIC (Staphylococcus aureus [7]) [µg/mL] | MIC (Salmonella typhimurium [8]) [µg/mL] | MIC (Klebsiella pneumoniae [9]) [µg/mL] | MIC (Proteus vulgaris [10]) [µg/mL] | MIC (Staphylococcus aureus [11]) [µg/mL] | MIC [12] [µg/mL] | MIC (Shigella flexneri [13]) [µg/mL] | MIC (Pseudomonas aeruginosa [14]) [µg/mL] | MIC (Candida albicans [15]) [µg/mL] | MIC (Malassezia pachydermatis [16]) [µg/mL] | MBC (Bacillus subtilis [17]) [µg/mL] | MBC (Micrococcus luteus [18]) [µg/mL] | MBC (Klebsiella aerogenes [19]) [µg/mL] | MBC (Staphylococcus aureus [20]) [µg/mL] | also measured |
| --- | --- | --- | --- | --- | --- | --- | --- | --- | --- | --- | --- | --- | --- | --- | --- | --- | --- | --- | --- | --- | --- |
| CC(C)C[C@@H](C)N[C@@H](C)[C@H](O)c1ccccc1.Cl | 17 | 17 | 16 | 125 | 62.5 | 125 | 62.5 | 125 | 62.5 | 125 | 62.5 | 125 | 125 | 62.5 | 62.5 | 62.5 | 250 | 62.5 | 125 | 125 | MBC (Salmonella typhimurium [21]): 250 µg/mL; MBC (Klebsiella pneumoniae [22]): 62.5 µg/mL; MBC (Proteus vulgaris [23]): 250 µg/mL; MBC (Staphylococcus aureus [24]): 125 µg/mL; MBC [25]: 250 µg/mL; MBC (Shigella flexneri [26]): 250 µg/mL; MBC (Pseudomonas aeruginosa [27]): 125 µg/mL; MFC (Candida albicans [28]): 62.5 µg/mL; MFC (Malassezia pachydermatis [29]): 62.5 µg/mL; inhibition zone (IZ) (Bacillus subtilis [30]): 15 mm; inhibition zone (IZ) (Micrococcus luteus [31]): 16 mm; inhibition zone (IZ) (Klebsiella aerogenes [32]): 14 mm; inhibition zone (IZ) (Staphylococcus aureus [33]): 17 mm; inhibition zone (IZ) (Salmonella typhimurium [34]): 14 mm; inhibition zone (IZ) (Klebsiella pneumoniae [35]): 16 mm; inhibition zone (IZ) (Proteus vulgaris [36]): 15 mm; inhibition zone (IZ) (Staphylococcus aureus [37]): 16 mm; inhibition zone (IZ) [38]: 13 mm; inhibition zone (IZ) (Shigella flexneri [39]): 15 mm |
| COc1ccc([C@H](C)N[C@H](C)[C@@H](O)c2ccccc2)cc1.Cl | 14 | 16 | 19 | 62.5 | 62.5 | 62.5 | 62.5 | 125 | 62.5 | 62.5 | 62.5 | 125 | 62.5 | 125 | 62.5 | 62.5 | 125 | 125 | 125 | 125 | MBC (Salmonella typhimurium [21]): 250 µg/mL; MBC (Klebsiella pneumoniae [22]): 125 µg/mL; MBC (Proteus vulgaris [23]): 125 µg/mL; MBC (Staphylococcus aureus [24]): 125 µg/mL; MBC [25]: 250 µg/mL; MBC (Shigella flexneri [26]): 125 µg/mL; MBC (Pseudomonas aeruginosa [27]): 250 µg/mL; MFC (Candida albicans [28]): 62.5 µg/mL; MFC (Malassezia pachydermatis [29]): 62.5 µg/mL; inhibition zone (IZ) (Bacillus subtilis [30]): 18 mm; inhibition zone (IZ) (Micrococcus luteus [31]): 19 mm; inhibition zone (IZ) (Klebsiella aerogenes [32]): 18 mm; inhibition zone (IZ) (Staphylococcus aureus [33]): 17 mm; inhibition zone (IZ) (Salmonella typhimurium [34]): 14 mm; inhibition zone (IZ) (Klebsiella pneumoniae [35]): 17 mm; inhibition zone (IZ) (Proteus vulgaris [36]): 18 mm; inhibition zone (IZ) (Staphylococcus aureus [37]): 18 mm; inhibition zone (IZ) [38]: 17 mm; inhibition zone (IZ) (Shigella flexneri [39]): 17 mm |
